In ChEMBL document CHEMBL4145524, “Chemoenzymatically synthesized GM3 analogues as potential therapeutic agents to recover nervous functionality after injury by inducing neurite outgrowth” (2018) one finds Activity data, which are given here for seven compounds.

SMILES strings stand for the structures. Activity calls are given as the source filed them. No cut-off for these calls is given here.

Experiment [1] has as its system PC-12. Kind of experiment: Induction of neuritogenesis in rat PC12 cells assessed as neurite bearing cells at 10 uM after 72 hrs by inverted microscopic analysis relative to control. In kind it is functional. In a few lines:
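PC12 cells (ATCC; grown in DMEM, 10% heat-inactivated horse serum, 5% FBS, 37 °C, 5% CO2) seeded at 2×10^4/well on poly-L-lysine, attached 24 h, then 24 h in low-serum DMEM (1% horse serum, 0.5% FBS). Compound at 10 μM for 72 h, no NGF. Score cells with at least one neurite ≥2× cell-body diameter, ≥200 cells/sample; mean ± S.D., ≥3 repeats.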

For experiment [2], the system named is PC-12. The experiment is described as follows: Induction of neuritogenesis in NGF-induced rat PC12 cells assessed as neurite bearing cells at 10 uM cotreated with 25 ng/ml NGF after 72 hrs by inverted microscopic analysis relative to control. In kind it is functional. The method, boiled down:
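PC12 cells plated on poly-L-lysine-coated wells at 2×10^4/well, switched to DMEM with 1% horse serum and 0.5% FBS for 24 h, then given compound together with NGF 25 ng/ml for 72 h. Inverted microscopy. Percentage of cells bearing at least one neurite twice the cell-body diameter, over ≥200 cells per sample; mean ± S.D., at least three experiments.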

For the compound `CCCCCCCCCCCCC/C=C/[C@@H](O)[C@H](CO[C@@H]1O[C@H](CO)[C@@H](O[C@@H]2O[C@H](CO)[C@H](O)[C@H](O[C@]3(C(=O)O)C[C@H](O)[C@@H](NC(=O)CCl)[C@H]([C@@H](O)[C@H](O)CO)O3)[C@H]2O)[C@H](O)[C@H]1O)NC(=O)CCCCCCCCCCCCCCCCC`, the Activity in experiment [1] worked out at 8%. In addition, the result in experiment [2] was inactive.
The like results for `CCCCCCCCCCCCC/C=C/[C@@H](O)[C@@H](N)CO[C@@H]1O[C@H](CO[C@]2(C(=O)O)C[C@H](O)[C@@H](NC(C)=O)[C@H]([C@@H](O)[C@H](O)CO)O2)[C@@H](O)[C@H](O)[C@H]1O` were, in that order, 26% and over 30%.
In the same order, the values of `CCCCCCCCCCCCC/C=C/[C@@H](O)[C@@H](N)CO[C@@H]1O[C@H](CO)[C@H](O)[C@H](O[C@]2(C(=O)O)C[C@H](O)[C@@H](NC(C)=O)[C@H]([C@@H](O)[C@H](O)CO)O2)[C@H]1O` are 6% and “Active”.
The like results for `CCCCCCCCCCCCC/C=C/[C@@H](O)[C@@H](N)CO[C@@H]1O[C@H](CO[C@]2(C(=O)O)C[C@H](O)[C@@H](NC(C)=O)[C@H]([C@@H](O)[C@H](O)CO)O2)[C@H](O)[C@H](O)[C@H]1O` were, in that order, 9% and “inactive”.
Regarding `CCCCCCCCCCCCC/C=C/[C@@H](O)[C@H](CO[C@@H]1O[C@H](CO[C@]2(C(=O)O)C[C@H](O)[C@@H](NC(C)=O)[C@H]([C@@H](O)[C@H](O)CO)O2)[C@H](O)[C@H](O)[C@H]1O)NC(=O)CCCCCCCCCCCCCCCCC`, the outcome in experiment [1] and in experiment [2] was inactive.
In the case of `CCCCCCCCCCCCC/C=C/[C@@H](O)[C@H](CO[C@@H]1O[C@H](CO[C@]2(C(=O)O)C[C@H](O)[C@@H](NC(C)=O)[C@H]([C@@H](O)[C@H](O)CO)O2)[C@@H](O)[C@H](O)[C@H]1O)NC(=O)CCCCCCCCCCCCCCCCC`, the result in experiment [1] and in experiment [2] was inactive.
On to `CCCCCCCCCCCCC/C=C/[C@@H](O)[C@H](CO[C@@H]1O[C@H](CO)[C@H](O)[C@H](O[C@]2(C(=O)O)C[C@H](O)[C@@H](NC(C)=O)[C@H]([C@@H](O)[C@H](O)CO)O2)[C@H]1O)NC(=O)CCCCCCCCCCCCCCCCC`, for which the outcome in experiment [1] and in experiment [2] was inactive.
